Assay results from ChEMBL document CHEMBL1926584, “Pterocarpanquinones, aza-pterocarpanquinone and derivatives: synthesis, antineoplasic activity on human malignant cell lines and antileishmanial activity on Leishmania amazonensis” (Bioorg Med Chem, 2011).

How the values were obtained:
SF-295 = assay: Antineoplastic activity against human SF295 cells after 72 hrs by MTT assay; format: functional, cell-based; conditions: SF-295, 72 h
Summary of the method: (§1)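 Tumour lines kept in RPMI 1640 with 10% FBS, 2 mM glutamine, penicillin/streptomycin, 37 °C, 5% CO2. Seeded at 10^5 cells/mL (adherent) or 3×10^5 cells/mL (leukemia). Compounds 0.1–25 µg/mL in DMSO 1%, 72 h. Vehicle controls got equal DMSO. MTT 0.5 mg/mL for 3 h, formazan dissolved in DMSO, absorbance at 595 nm. Doxorubicin 0.01–5 µg/mL as positive control.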

Leishmania amazonensis [1] = assay: Antileishmanial activity against Leishmania amazonensis promastigotes after 72 hrs by MTT assay; format: functional, organism-based
Summary of the method: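 Promastigotes grown at 26 °C in Schneider's medium with 10% FBS. Inoculum 1.0×10^6/ml, compounds 0–20 µM, 72 h at 26 °C. MTT (5 mg/mL solution) added for 2 h, then DMSO, OD at 570 nm. Pentamidine isethionate as reference. Experiments repeated at least three times; IC50 derived by software fitting.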

Leishmania amazonensis [2] = assay: Antileishmanial activity against Leishmania amazonensis amastigotes infected in BALB/c mouse peritoneal macrophages after 72 hrs by microscopy; format: functional, organism-based
Summary of the method: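 Resident BALB/c peritoneal macrophages in RPMI, 2×10^6/mL, 1 h at 37 °C, 5% CO2. Infected with stationary-phase promastigotes at 3:1 parasite/macrophage for 3 h, then washed with PBS. Compounds 0–20 µM in duplicate for 72 h. Hematological stain and light microscopy, amastigotes counted in ≥100 macrophages. Pentamidine reference. Repeated at least three times.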

HCT-8 = assay: Antineoplastic activity against human HCT8 cells after 72 hrs by MTT assay; format: functional, cell-based; conditions: HCT-8, 72 h; summary of the method: as §1
MDA-MB-435 [3] = assay: Antineoplastic activity against human MDA-MB-435 cells after 72 hrs by MTT assay; format: functional, cell-based; conditions: MDA-MB-435, 72 h; summary of the method: as §1
HL-60 = assay: Antineoplastic activity against human HL60 cells after 72 hrs by MTT assay; format: functional, cell-based; conditions: HL-60, 72 h; summary of the method: as §1
J774 = assay: Cytotoxicity against mouse J774 cells after 72 hrs by MTT assay; format: cell-based; conditions: J774, 72 h
Summary of the method: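 J774 murine macrophages (2×10^6 in 200 µL) incubated with a range of compound concentrations for 72 h at 37 °C/5% CO2. Viability by MTT. Pentamidine isethionate as reference. Experiments repeated at least three times.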

K562 = assay: Antineoplastic activity against human K562 cells after 72 hrs by MTT assay; format: functional, cell-based; conditions: K562, 72 h; summary of the method: as §1
PBMC [4] = assay: Cytotoxicity against PHA activated human PBMC cells after 72 hrs by MTT assay; format: cell-based
Summary of the method: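 PBMC isolated from heparinized blood of healthy non-smoking donors (drug-free ≥15 days) by Ficoll-Hypaque density-gradient centrifugation. Plated at 3×10^5 cells/mL in RPMI 1640 with 20% FBS, glutamine and antibiotics, 37 °C, 5% CO2. Phytohemagglutinin (3%) added at start. After 24 h, compounds 0.1–25 µg/mL in DMSO 1% added for 72 h. MTT read-out at 595 nm.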

PBMC [5] = assay: Selectivity index, ratio of IC50 for PHA activated human PBMC cells to IC50 for human MDA-MB-435 cells; format: functional
PBMC [6] = assay: Selectivity index, ratio of IC50 for PHA activated human PBMC cells to IC50 for human HL60 cells; format: functional
PBMC [7] = assay: Selectivity index, ratio of IC50 for PHA activated human PBMC cells to IC50 for human HCT8 cells; format: functional
PBMC [8] = assay: Selectivity index, ratio of IC50 for PHA activated human PBMC cells to IC50 for human SF295 cells; format: functional
MDA-MB-435 [9] = assay: Ratio of doxorubicin IC50 to compound IC50 for human MDA-MB-435 cells; format: functional
PBMC [10] = assay: Selectivity index, ratio of IC50 for PHA activated human PBMC cells to IC50 for human K562 cells; format: functional

SMILES | IC50 (SF-295) | IC50 (Leishmania amazonensis [1]) | IC50 (Leishmania amazonensis [2]) | IC50 (HCT-8) | IC50 (MDA-MB-435 [3]) | IC50 (HL-60) | IC50 (J774) | IC50 (K562) | IC50 (PBMC [4]) | Ratio IC50 (PBMC [5]) | Ratio IC50 (PBMC [6]) | Ratio IC50 (PBMC [7]) | Ratio IC50 (PBMC [8]) | Ratio IC50 (MDA-MB-435 [9]) | Ratio IC50 (PBMC [10])
COC(=O)c1ccc2c(c1)[C@H]1COC3=C(C(=O)c4ccccc4C3=O)[C@H]1O2 (racemic) | > 13 µM | 2.8 µM | 0.5 µM | > 13 µM | > 13 µM | 4.1 µM | 22.5 µM | 8 µM | – | – | – | – | – | – | –
N=C(N)c1ccc(OCCCCCOc2ccc(C(=N)N)cc2)cc1 [PENTAMIDINE] | – | 2.2 µM | 1.5 µM | – | – | – | 70 µM | – | – | – | – | – | – | – | –
c1ccc2c(c1)CC[C@@H]1c3ccccc3O[C@H]21 | > 112 µM | – | – | > 112 µM | > 112 µM | > 112 µM | – | > 112 µM | – | – | – | – | – | – | –
Cc1ccc(S(=O)(=O)N2c3ccccc3[C@H]3CCc4ccccc4[C@H]32)cc1 | > 62.5 µM | 4.85 µM | 2.15 µM | 3 µM | 0.5 µM | 1 µM | 23 µM | 1.9 µM | 7.2 µM | 14.4 | 7.2 | 2.4 | 0.11 | – | –
COc1cc(C=O)cc2c1O[C@@H]1C3=C(OC[C@H]21)C(=O)c1ccccc1C3=O (racemic) | 7.4 µM | 1.27 µM | 1.25 µM | 6 µM | 10.7 µM | 3 µM | 18 µM | 13.5 µM | 6 µM | 0.56 | 2 | 1 | 0.8 | – | –
COc1cccc2c1C(=O)c1c(O)c3c(c(O)c1C2=O)C[C@@](O)(C(=O)CO)C[C@@H]3O[C@H]1C[C@H](N)[C@H](O)[C@H](C)O1 [DOXORUBICIN] | – | – | – | – | – | 0.04 µM | – | 1.67 µM | – | – | – | – | – | – | –
Cc1ccc(S(=O)(=O)N2c3ccccc3[C@H]3COC4=C(C(=O)c5ccccc5C4=O)[C@H]32)cc1 (racemic) | 3.9 µM | 15 µM | > 20 µM | 0.6 µM | 0.4 µM | 7.4 µM | > 100 µM | 5.5 µM | 23 µM | 57.7 | 3.12 | 38.5 | 5.92 | 2 | 4.33
O=C1C2=C(C(=O)c3ccccc31)[C@H]1Oc3ccccc3[C@H]1CO2 (racemic) [PTEROCARPANQUINONE] | 3.6 µM | 1.73 µM | 1.45 µM | 2.6 µM | 2.3 µM | 1.3 µM | 18.5 µM | – | > 20 µM | 8.7 | 15.4 | 7.7 | 5.5 | 0.42 | 12
COc1c2c(c(OC)c3ccccc13)[C@@H]1[C@H](CO2)c2ccccc2N1S(=O)(=O)c1ccc(C)cc1 (racemic) | > 51 µM | – | – | > 51 µM | > 51 µM | > 51 µM | – | 46.7 µM | – | – | – | – | – | – | –
c1ccc2c(c1)O[C@@H]1c3ccccc3OC[C@H]21 | > 112 µM | – | – | > 112 µM | > 112 µM | > 112 µM | – | > 112 µM | – | – | – | – | – | – | –
O=C1C2=C(C(=O)c3ccccc31)[C@H]1Oc3ccc([N+](=O)[O-])cc3[C@H]1CO2 (racemic) | 8.9 µM | 1.07 µM | 1.85 µM | 8.3 µM | 17.4 µM | 6.3 µM | 12.1 µM | – | 8.6 µM | 0.49 | 1.36 | 1.06 | 0.96 | – | –
O=C1C2=C(OCC=C2)C(=O)c2ccccc21 | 2.3 µM | – | – | 2.8 µM | 1.8 µM | 0.5 µM | – | – | < 1.4 µM | 0.78 | 2.8 | 0.5 | 0.6 | – | –
COc1c2c(c(OC)c3ccccc13)[C@H]1Oc3ccccc3[C@H]1CO2 (racemic) | 22.4 µM | – | – | 21.2 µM | 30.8 µM | 17.4 µM | – | 13.5 µM | – | – | – | – | – | – | –
COc1ccc2c(c1)O[C@@H]1C3=C(OC[C@H]21)C(=O)c1ccccc1C3=O (racemic) | 17.7 µM | 2.85 µM | > 20 µM | 10.4 µM | 11.4 µM | 3.5 µM | 49.5 µM | 3.3 µM | 7.8 µM | 0.68 | 2.22 | 0.75 | 0.44 | – | 9.4
Cc1ccc(S(=O)(=O)N2c3ccccc3[C@H]3COc4ccccc4[C@H]32)cc1 | 31.5 µM | – | – | 9 µM | 5 µM | 6.1 µM | – | 6.4 µM | – | – | – | – | – | – | –
